Measurements reported in ChEMBL document CHEMBL1137377, “Evaluation of azasterols as anti-parasitics” (J Med Chem, 2006).

What was measured:
[1] = tested on: Trypanosoma brucei rhodesiense; test: Antitrypanosomal activity against Trypanosoma brucei rhodesiense trypomastigotes; type: functional; conditions: read-out: ED50 (the source's name)
In short: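 Bloodstream-form STIB900 trypomastigotes grown in HMI-18 + 15% HIFCS at 37 °C, 5% CO2. Seeded at 2 × 10^5/mL onto drug dilutions (top 30 µg/mL) for 72 h. Alamar Blue read 5-6 h later by fluorescence (ex/em 530/585 nm). ED50 by curve fitting.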

Plasmodium falciparum [2] = test: Antimalarial activity against Plasmodium falciparum 3D7; type: functional, organism-based; conditions: read-out: ED50 (the source's name)
In short: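 Synchronized ring-stage 3D7 culture at 1% parasitemia in RPMI 1640, 5% hematocrit, 37 °C, 5% CO2. Top final drug concentration 30 µg/mL. After 24 h, (3H)-hypoxanthine added (0.2 µCi/well), then 48 h further incubation. Plates freeze/thawed and harvested, and hypoxanthine uptake counted. ED50 by curve fitting.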

KB = test: Cytotoxicity against KB cell line; type: functional; conditions: Homo sapiens, read-out: TD50 (the source's name)
Trypanosoma cruzi = test: Antitrypanosomal activity against Trypanosoma cruzi trypomastigotes in CD1 mouse macrophage; type: functional; conditions: read-out: ED50 (the source's name)
In short: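 Starch-induced CD1 peritoneal macrophages plated at 4 × 10^5/mL, infected after 24 h with T. cruzi Tulahuan LAC-Z trypomastigotes. 24 h later, drug exposure for 3 days. ED50 by curve fitting.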

Leishmania donovani = test: Antileishmanial activity against Leishmania donovani amastigotes in CD1 mouse macrophage; type: functional, organism-based; conditions: read-out: ED50 (the source's name)
In short: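 Peritoneal macrophages from starch-induced CD1 mice, kept 24 h in RPMI1640 + 10% HIFCS at 37 °C, 5% CO2. Infected with L. donovani MHOM/ET/67/L82 amastigotes from hamster spleen at 5 parasites:1 macrophage. After 24 h, drug exposure for 5 days, overlay replaced day 3. Top concentration 30 µg/mL, quadruplicate. Slides methanol-fixed, Giemsa-stained, counted microscopically. ED50 by curve fitting.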

Plasmodium falciparum [3] = test: Antimalarial activity against Plasmodium falciparum K1; type: functional, organism-based; conditions: read-out: ED50 (the source's name)

SMILES	EC50 [1]	EC50 (Plasmodium falciparum [2])	EC50 (Trypanosoma cruzi)	EC50 (Leishmania donovani)	EC50 (Plasmodium falciparum [3])	CC50 (KB)
COC(=O)CCCCNC(=O)[C@@H](C)[C@H]1CC[C@H]2C3CC=C4C[C@@H](OC(C)=O)CC[C@]4(C)[C@H]3CC[C@]12C (some centres not stated)	3.01 µM	0.74 µM	2.43 µM	> 60 µM	8.43 µM	> 598 µM
COC(=O)CNC(=O)[C@@H](C)[C@H]1CC[C@H]2C3CC=C4C[C@@H](OC(C)=O)CC[C@]4(C)[C@H]3CC[C@]12C (some centres not stated)	24 µM	60 µM	42.2 µM	> 65 µM	9.6 µM	> 653 µM
COC(=O)CCCCCNC(=O)[C@@H](C)[C@H]1CC[C@H]2C3CC=C4C[C@@H](OC(C)=O)CC[C@]4(C)[C@H]3CC[C@]12C (some centres not stated)	3.45 µM	21.3 µM	2.54 µM	> 58 µM	19.8 µM	> 582 µM
COC(=O)CCCCCCCNC(=O)[C@@H](C)[C@H]1CC[C@H]2C3CC=C4C[C@@H](OC(C)=O)CC[C@]4(C)[C@H]3CC[C@]12C (some centres not stated)	0.607 µM	21.5 µM	> 55 µM	> 55 µM	2.87 µM	> 552 µM
COC(=O)CCCCCCNC(=O)[C@@H](C)[C@H]1CC[C@H]2C3CC=C4C[C@@H](OC(C)=O)CC[C@]4(C)[C@H]3CC[C@]12C (some centres not stated)	7.91 µM	14.4 µM	10.8 µM	> 57 µM	1.26 µM	> 566 µM

Continued, in another order:

EC50 [1]	EC50 (Plasmodium falciparum [2])	EC50 (Trypanosoma cruzi)	EC50 (Leishmania donovani)	EC50 (Plasmodium falciparum [3])	SMILES	CC50 (KB)
9.15 µM	16.2 µM	4.7 µM	> 62 µM	11.6 µM	COC(=O)CCCNC(=O)[C@@H](C)[C@H]1CC[C@H]2C3CC=C4C[C@@H](OC(C)=O)CC[C@]4(C)[C@H]3CC[C@]12C (some centres not stated)	> 615 µM
6 µM	17.4 µM	3.46 µM	> 63 µM	19.1 µM	COC(=O)CCNC(=O)[C@@H](C)[C@H]1CC[C@H]2C3CC=C4C[C@@H](OC(C)=O)CC[C@]4(C)[C@H]3CC[C@]12C (some centres not stated)	597 µM
